Assay outcomes from PubChem.
hERG protect – compounds protecting human hERG from proarrhythmic drug block. CHO-hERG, FluxOR thallium flux, dofetilide IC70 present. activation (rescue from dofetilide block), less the hit threshold, % at 10 µM. 0.51% of 310,000 active. AID 1511;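 active = activation above the mean of controls blocked by dofetilide plus 5 SD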;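 note: thallium influx through hERG after potassium depolarization seen as dye fluorescence rise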
KCNK9 inh – blocks the human KCNK9 two-pore domain potassium channel; Q9NPC2; 1.2% of 310,000 active; B-score at 10 µM; AID 488922; HEK293 KCNK9, FluxOR thallium flux fluorescence; active compounds read low;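 active = ratio B-score over 3 SD below the library mean, with starting fluorescence within 5 SD of its mean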;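 note: negative B-score means less thallium flux so channel inhibition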
KCNK3 block – human KCNK3 channel inhibition, primary screen | CHO-KCNK3 thallium flux, FluxOR fluorescence; active compounds read low | B-score at 10 µM | 0.84% of 340,000 active | AID 602410;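 active = B-score under library mean minus 4 SD, starting fluorescence ratio at most library mean plus 5 SD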;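 note: more negative B-score means stronger inhibition of thallium flux through KCNK3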
KCNQ1 inh – inhibitors of human KCNQ1 potassium channel; B-score at 10 µM; CHO-K1 KCNQ1, FluxOR thallium flux fluorescence; active compounds read high; 1.3% of 310,000 active;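 active = compounds whose thallium flux B-score, printed positive for inhibition, exceeds three library SD while starting fluorescence stays within three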;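 note: channel opened by potassium depolarization with thallium stimulus after 20 min compound exposure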
KCNQ1 pot – potentiates or activates the human KCNQ1 potassium channel; 0.35% of 310,000 active; B-score at 10 µM; CHO-K1 KCNQ1, thallium flux FluxOR fluorescence; active compounds read high; P51787;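 active = fluorescence ratio B-score, a plate-corrected score, at least three library SD, with initial intensity B-score within 5 SD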
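Assay system: CHO-K1 cells stably expressing KCNQ1; Medium: assay buffer with matched DMSO; Also added: K+/Tl+ depolarizing stimulus; Dosing: single dose; Timing: dye 90 min, compound 20 min, room temperature; Measured by: kinetic FluxOR thallium fluorescence, 10-s 1-Hz baseline, 110-s post-stimulus read; Read-out: peak-minus-minimum fluorescence over initial fluorescence, negative-control normalized, B-scored.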
KCNK9 block conf – human KCNK9 inhibitor confirmation; 43% of 4,900 active; shares compounds with KCNK9 inh; inhibition, % at 10 µM; HEK293 KCNK9 cells, FluxOR thallium flux fluorescence;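 active = thallium signal inhibited by more than 5 SD of the compound-free buffer control wells, on both duplicate plates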;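 note: 0% = assay buffer control wells without compound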
Kir2-1 spec – mouse Kir2.1 off-target activity of KCNK9 modulators; shares compounds with KCNK9 inh; Kir2.1 cells, FluxOR thallium flux fluorescence; inhibition, % at 10 µM; 4% of 4,900 active; AID 492993;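 active = thallium signal drop more than 5 SD beyond the mean of the no-compound control wells, seen in both duplicate plates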;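 note: signal is fluorescence rise after thallium addition divided by baseline fluorescence; plate controls were assay buffer only for no effect and full block by chlorpromazine control for full effect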
KCNK9 uninduced – second counter-screen for KCNK9 modulators: effect in non-induced cells. AID 492997. inhibition, % at 10 µM. non-induced KCNK9-HEK293, FluxOR thallium flux. 40% of 4,900 active. shares compounds with KCNK9 inh;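 active = thallium signal drop beyond 5 SD of the untreated control mean, on both duplicate plates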;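 note: plate controls were buffer only IC0 wells for no effect and SID17386958 at its maximal inhibitory level for full effect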
* marks the source's active call; other numbers are inactive results. Hits are enriched below; roughly 3.1% of the tested compounds scored in any of these assays.

CC(C)n1nc(C(=O)Nc2nnc(SCc3c(Cl)cccc3Cl)s2)c2ccccc2c1=O was read as hERG protect -15, KCNK9 inh inactive, KCNK3 block inactive, KCNQ1 inh inactive, KCNQ1 pot inactive, KCNK9 block conf inactive, Kir2-1 spec inactive and KCNK9 uninduced inactive.
For Cc1cccc(Cl)c1NC(=S)NCCc1ccccn1 the results were hERG protect -5, KCNK9 inh -8.2*, KCNK3 block inactive, KCNQ1 inh inactive, KCNQ1 pot inactive, KCNK9 block conf 44%*, Kir2-1 spec inactive and KCNK9 uninduced 28%*.
CCCCSc1nc(SCC(=O)NCc2ccco2)c2c3c(sc2n1)COC(C)(CC)C3 (stereo not given) was read as hERG protect -21, KCNK9 inh inactive, KCNK3 block inactive, KCNQ1 inh inactive, KCNQ1 pot inactive, KCNK9 block conf inactive, Kir2-1 spec inactive and KCNK9 uninduced inactive.
NNc1ccc2c(C(F)(F)F)cc(C(F)(F)F)nc2n1 was read as hERG protect -5, KCNK9 inh inactive, KCNK3 block inactive, KCNQ1 inh inactive and KCNQ1 pot inactive.
For CCOC(=O)CC1=C(C(=O)OCC)C(c2cccnc2)C(C#N)=C(N)O1 (stereo not given) the results were hERG protect -12, KCNK9 inh inactive, KCNK3 block inactive, KCNQ1 inh inactive and KCNQ1 pot inactive.
Screening COc1ccc(NC(=O)CN2C(=O)NC(c3ccccc3)(c3ccccc3)C2=O)cc1OC returned hERG protect -2, KCNK9 inh -16*, KCNK3 block inactive, KCNQ1 inh inactive, KCNQ1 pot inactive, KCNK9 block conf inactive, Kir2-1 spec inactive and KCNK9 uninduced inactive.
For COc1cccc(C(C)NC(=O)Nc2cc(Cl)ccc2OC)c1 (stereo not given) the results were hERG protect -12, KCNK9 inh inactive, KCNK3 block inactive, KCNQ1 inh inactive and KCNQ1 pot inactive.
CC(=O)c1ccc(NC(=O)c2ccc(NC(=O)c3ccco3)cc2)cc1 was read as hERG protect -5, KCNK9 inh inactive, KCNK3 block inactive, KCNQ1 inh inactive and KCNQ1 pot inactive.
For Cc1ccc(S(=O)(=O)NC(=O)NC(=O)N(C)S(=O)(=O)c2ccc(C)cc2)cc1 the results were hERG protect -10, KCNK9 inh inactive, KCNK3 block inactive, KCNQ1 inh inactive and KCNQ1 pot inactive.
Screening Cc1ccn2nc(C(=O)OCC(=O)N(CC(C)C)C3CCS(=O)(=O)C3)nc2n1 (stereo not given) returned KCNK3 block inactive.
For COc1cc(C)c(NC(=O)C(=S)N2CCCC2)cc1C the results were hERG protect -16, KCNK9 inh inactive, KCNK3 block inactive, KCNQ1 inh inactive and KCNQ1 pot inactive.
Screening CCOc1ccc(CN2CCC(n3nccc3NC(=O)c3ccccc3OC)CC2)cc1 returned hERG protect -23, KCNK9 inh inactive, KCNK3 block inactive, KCNQ1 inh inactive and KCNQ1 pot inactive.
COc1ccccc1-c1ccc(SCc2ccc([N+](=O)[O-])cc2)nn1 was read as hERG protect -14, KCNK9 inh inactive, KCNK3 block inactive, KCNQ1 inh inactive and KCNQ1 pot inactive.
N#CC1(Cc2ccccc2)c2ccccc2C=CN1C(=O)c1ccccc1 (stereo not given) was read as hERG protect -19, KCNK9 inh -9.8*, KCNK3 block inactive, KCNQ1 inh 6*, KCNQ1 pot inactive, KCNK9 block conf 46%*, Kir2-1 spec inactive and KCNK9 uninduced 31%*.
